Each block holds one compound with its values, some of them ahead of it. The source made the active and inactive calls. The calls are words filed in the database; no cut-off is given here.
How the values were obtained:
[1] = molecular target: Ubiquitin carboxyl-terminal hydrolase isozyme L1 (Homo sapiens) (UniProt P09936); experiment: Inhibition of UCHL1 in HEK293T cells incubated for 24 hrs by SDS-PAGE based fluorescence scanning Western blot analysis; assay type: cell-based
[2] = molecular target: T1, Parkinson disease protein 7 (Homo sapiens) (UniProt Q99497); experiment: Binding affinity to PARK7 in HEK293T cells assessed as target engagement at 1 to 5 uM incubated for 24 hrs by SDS-PAGE based fluorescence scanning Western blot analysis; assay type: cell-based; conditions: dose 1-5 µM
T1 sequence (whole entry): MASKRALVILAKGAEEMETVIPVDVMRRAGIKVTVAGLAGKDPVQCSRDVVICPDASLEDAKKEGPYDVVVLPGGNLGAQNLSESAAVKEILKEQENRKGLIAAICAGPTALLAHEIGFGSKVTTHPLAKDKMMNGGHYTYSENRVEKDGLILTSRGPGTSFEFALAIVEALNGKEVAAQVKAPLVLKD
Outline: (§1)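 Live HEK293T cells (DMEM, 7.5% FBS, 37 °C, 5% CO2) exposed to inhibitor for 24 h, then washed and lysed in Tris/NaCl/0.5% Triton X-100/2 mM TCEP pH 7.5 buffer. Lysate labelled with SulfoCy5 probe JYQ-92 (1 μM, 30 min). Residual PARK7 activity read by SDS-PAGE with Cy5-channel fluorescence scan, then immunoblot for PARK7 with β-actin as loading control.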

[3] = molecular target: T1, Parkinson disease protein 7 (Homo sapiens); experiment: Binding affinity to PARK7 in A549 cells assessed as band shift at 5 uM incubated for 24 hrs by SDS-PAGE based fluorescence scanning immunoblotting analysis
[4] = test system: A549; experiment: Cellular protein labelling in human A549 cells assessed as unspecific 55-75 kDa band formation at 5 uM by SDS-PAGE based fluorescence scanning immunoblotting analysis; assay type: functional, cell-based
Outline: (§2)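 Probes applied to intact HEK293T or A549 cells at 5 μM final for 24 h, then lysed. Read-out by SDS-PAGE fluorescence scan and immunoblot against PARK7, looking at the ~25 kDa labelled band, PARK7 band shift and extra bands.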

[5] = molecular target: T1, Parkinson disease protein 7 (Homo sapiens); experiment: Binding affinity to PARK7 in human A549 cells assessed as band shift at 5 uM incubated for 24 hrs by SDS-PAGE based fluorescence scanning immunoblotting analysis; assay type: cell-based; outline: as §2
[6] = molecular target: T1, Parkinson disease protein 7 (Homo sapiens); experiment: Binding affinity to recombinant human PARK7 at 1 uM incubated for 1 hrs by coomassie staining based SDS-PAGE fluorescence scanning analysis relative to control
[7] = molecular target: T1, Parkinson disease protein 7 (Homo sapiens); experiment: Binding affinity to recombinant human PARK7 incubated for 1 hrs by coomassie staining based SDS-PAGE fluorescence scanning analysis; conditions: dose 0.1-10 µM
[8] = Drug penetration in human A549 cells at 5 uM incubated for 1 hrs by DAPI staining based confocal microscopic analysis; assay type: ADME, cell-based; conditions: a549, 1 h
Outline: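 A549 cells incubated with probes at 5 μM final over a time course (1–24 h). For microscopy, cells on coverslips were fixed in 3.7% formaldehyde/PBS for 20 min, mounted with DAPI and imaged by confocal (63× oil). In parallel, cells were lysed for SDS-PAGE fluorescence scan and PARK7 immunoblot.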

[9] = test system: A549 (Homo sapiens); experiment: Cellular protein labelling in A549 cells assessed as unspecific 55-75 kDa band formation at 5 uM by SDS-PAGE based fluorescence scanning immunoblotting analysis
[10] = molecular target: T1, Parkinson disease protein 7 (Homo sapiens); experiment: Binding affinity to PARK7 in HEK293T cells assessed as band shift at 5 uM incubated for 24 hrs by SDS-PAGE based fluorescence scanning immunoblotting analysis; assay type: cell-based; outline: as §1
[11] = molecular target: T1, Parkinson disease protein 7 (Homo sapiens); experiment: Binding affinity to recombinant human PARK7 at 5 uM incubated for 1 hrs by coomassie staining based SDS-PAGE fluorescence scanning analysis relative to control
[12] = molecular target: T2, Protein cereblon/Parkinson disease protein 7 (Homo sapiens) (UniProt Q96SW2+Q99497); experiment: PROTAC activity at CRBN/PARK7 in human A549 cells assessed as induction of PARK7 degradation at 0.1 to 5 uM incubated for 8 hrs by Western blot analysis; assay type: cell-based; conditions: dose 0.1-5 µM
T2 sequence (Q96SW2 whole entry, looked up, one chain of several): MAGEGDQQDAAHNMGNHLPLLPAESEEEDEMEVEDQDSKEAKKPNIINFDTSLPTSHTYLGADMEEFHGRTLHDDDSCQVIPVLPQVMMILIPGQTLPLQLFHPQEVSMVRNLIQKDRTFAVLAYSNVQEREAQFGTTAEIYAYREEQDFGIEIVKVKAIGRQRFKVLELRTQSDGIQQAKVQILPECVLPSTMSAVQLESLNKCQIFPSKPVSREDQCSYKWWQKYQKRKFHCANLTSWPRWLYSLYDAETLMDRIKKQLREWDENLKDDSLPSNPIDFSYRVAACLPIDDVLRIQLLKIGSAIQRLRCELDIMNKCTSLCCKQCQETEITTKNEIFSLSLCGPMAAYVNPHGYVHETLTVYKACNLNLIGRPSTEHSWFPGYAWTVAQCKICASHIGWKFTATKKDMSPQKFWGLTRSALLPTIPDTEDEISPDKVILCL
Outline: (§3)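 A549 cells treated the day after seeding with PROTAC (0.1–5 μM) for 8 h. Lysates boiled in LDS with β-mercaptoethanol and run on 4–12% Bis-Tris/MOPS SDS-PAGE. PARK7 immunoblotted and normalized to DMSO; three independent biological replicates, mean ± SD, Student's t test.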

[13] = molecular target: T2, Protein cereblon/Parkinson disease protein 7 (Homo sapiens); experiment: PROTAC activity at CRBN/PARK7 in human A549 cells assessed as induction of PARK7 degradation at 2 uM incubated for 8 hrs by Western blot analysis; assay type: cell-based; outline: as §3
[14] = test system: A549; experiment: Cytotoxicity in human A549 cells assessed as reduction in cell viability upto 5 uM incubated for 72 hrs by CellTiter-Blue viability assay; assay type: toxicity, cell-based; conditions: a549, 72 h
Outline: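 A549 cells (5×10^3/well) exposed next day to inhibitor, with DMSO as control. Compound renewed at 36 h, then 36 h more (72 h total). Viability read by CellTiter-Blue, normalized to DMSO and background-corrected.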

[15] = test system: A549; experiment: Downregulation of DOP1B protein level in human A549 cells at 5 uM incubated for 8 hrs by TMT-based total proteome profiling; assay type: functional, cell-based
Outline: (§4)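 A549 cells treated 2 days after seeding with 5 μM compound, or DMSO, for 8 h. Lysed in 5% SDS buffer; 100 μg protein reduced, alkylated and trypsin-digested. Peptides TMTpro-labelled, pooled, high-pH fractionated and analysed by nano-LC-MS/MS; fold change and p-value taken against DMSO.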

[16] = molecular target: T2, Protein cereblon/Parkinson disease protein 7 (Homo sapiens); experiment: PROTAC activity at CRBN/PARK7 in human NCI-H1299 cells assessed as induction of PARK7 degradation incubated for 8 hrs by Western blot analysis; assay type: cell-based; conditions: dose 0.1-5 µM
Outline: (§5)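 HeLa, H1299 or MCF7 cells (DMEM, 7.5% FBS) treated with a PROTAC concentration series for 8 h. Lysates analysed by SDS-PAGE and anti-PARK7 immunoblot.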

[17] = molecular target: T2, Protein cereblon/Parkinson disease protein 7 (Homo sapiens); experiment: PROTAC activity at CRBN/PARK7 in human HeLa cells assessed as induction of PARK7 degradation incubated for 8 hrs by Western blot analysis; assay type: cell-based; conditions: dose 0.1-5 µM; outline: as §5
[18] = molecular target: T2, Protein cereblon/Parkinson disease protein 7 (Homo sapiens); experiment: PROTAC activity at CRBN/PARK7 in human A549 cells assessed as induction of PARK7 degradation at 5 uM incubated for 4 to 24 hrs by Western blot analysis; assay type: cell-based; conditions: time 4-24 hrs
Outline: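 A549 cells exposed to PROTAC at 5 μM for varying times across the 4–24 h window. Lysates analysed by SDS-PAGE and anti-PARK7 immunoblot.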

[19] = molecular target: T2, Protein cereblon/Parkinson disease protein 7 (Homo sapiens); experiment: PROTAC activity at CRBN/PARK7 in human A549 cells assessed as induction of PARK7 degradation at 5 uM preincubated with MG-132 for 4 hrs followed by compound addition and measured after 8 hrs by Western blot analysis; assay type: cell-based
Outline: (§6)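 A549 cells pretreated 4 h with 5 μM pomalidomide, 5 μM PARK7 inhibitor or 10 μM MG-132, then given PROTAC (5 μM) for a further 8 h. PARK7 level assessed by lysis, SDS-PAGE and immunoblot.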

[20] = molecular target: T2, Protein cereblon/Parkinson disease protein 7 (Homo sapiens); experiment: PROTAC activity at CRBN/PARK7 in human MCF7 cells assessed as induction of PARK7 degradation incubated for 8 hrs by Western blot analysis; assay type: cell-based; conditions: dose 0.1-5 µM; outline: as §5
[21] = molecular target: T2, Protein cereblon/Parkinson disease protein 7 (Homo sapiens); experiment: PROTAC activity at CRBN/PARK7 in human A549 cells assessed as induction of PARK7 degradation at 5 uM incubated for 8 hrs by TMT-based total proteome profiling; assay type: cell-based; outline: as §4
[22] = test system: A549; experiment: Downregulation of TM7SF3 protein level in human A549 cells at 5 uM incubated for 8 hrs by TMT-based total proteome profiling; assay type: functional, cell-based; outline: as §4
[23] = molecular target: T2, Protein cereblon/Parkinson disease protein 7 (Homo sapiens); experiment: PROTAC activity at CRBN/PARK7 in human A549 cells assessed as induction of PARK7 degradation at 5 uM preincubated with pomalidomide for 4 hrs followed by compound addition and measured after 8 hrs by Western blot analysis; assay type: cell-based; outline: as §6
[24] = molecular target: T2, Protein cereblon/Parkinson disease protein 7 (Homo sapiens); experiment: PROTAC activity at CRBN/PARK7 in human A549 cells assessed as induction of PARK7 degradation at 5 uM preincubated with (R)-1-cyano-N-(5-(2-fluoro-5-(1H-1,2,3-triazol-1-yl)benzoyl)-4,5,6,7-tetrahydrothiazolo[5,4-c]pyridin-2-yl)pyrrolidine-3-carboxamide for 4 hrs followed by compound addition and measured after 8 hrs by Western blot analysis; assay type: cell-based; outline: as §6
[25] = molecular target: T1, Parkinson disease protein 7 (Homo sapiens); experiment: Inhibition of PARK7 in HEK293T cells at 0.1 to 20 uM incubated for 24 hrs by SDS-PAGE based fluorescence scanning analysis; assay type: cell-based; conditions: dose 0.1-20 µM; outline: as §1
[26] = test system: A549; experiment: Effect on PARK7 protein level in human A549 cells at 5 uM incubated for 8 hrs by TMT-based total proteome profiling; assay type: functional, cell-based; outline: as §4
[27] = molecular target: T1, Parkinson disease protein 7 (Homo sapiens); experiment: Binding affinity to recombinant human PARK7 at 2 uM incubated for 1 hrs by coomassie staining based SDS-PAGE fluorescence scanning analysis relative to control

Ubiquitin carboxyl-terminal hydrolase isozyme L1 (Homo sapiens), sequence (P09936 whole entry, looked up): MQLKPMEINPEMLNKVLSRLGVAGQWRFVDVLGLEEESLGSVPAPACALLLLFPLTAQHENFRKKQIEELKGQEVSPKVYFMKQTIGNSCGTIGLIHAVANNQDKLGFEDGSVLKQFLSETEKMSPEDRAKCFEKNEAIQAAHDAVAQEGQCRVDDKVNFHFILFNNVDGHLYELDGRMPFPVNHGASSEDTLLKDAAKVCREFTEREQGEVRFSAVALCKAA

Compound: CC[N+]1=C(/C=C/C=C/C=C2/N(CCCCCC(=O)NCCCc3cn(-c4ccc(F)c(C(=O)N5CCc6nc(NC(=O)[C@@H]7CCN(C#N)C7)sc6C5)c4)nn3)c3ccc(S(=O)(=O)O)cc3C2(C)C)C(C)(C)c2cc(S(=O)(=O)[O-])ccc21
Activity [3]: Active
Activity [4]: Active
Activity [5]: Active
Activity [6]: 100%
Activity [7]: Dose-Dependent Effect
Drug uptake [8]: Active
Activity [9]: Active

Compound: CC1=CC(C)=[N+]2C1=C(CCCCc1cn(CC(=O)N3CCN(S(=O)(=O)c4cccc(C(=O)N5CCc6nc(NC(=O)[C@@H]7CCN(C#N)C7)sc6C5)c4)CC3)nn1)c1c(C)cc(C)n1[B-]2(F)F
Activity [10]: inactive
Activity [11]: 100%
Activity [5]: inactive
Activity [7]: Dose-Dependent Effect

Compound: N#CN1CC[C@@H](C(=O)Nc2nc3c(s2)CN(C(=O)c2cccc(S(=O)(=O)N4CCN(C(=O)Cn5cc(COCCOCCNc6cccc7c6C(=O)N(C6CCC(=O)NC6=O)C7=O)nn5)CC4)c2)CC3)C1 (stereo partly specified)
Activity [12]: inactive

Compound: N#CN1CC[C@@H](C(=O)Nc2nc3c(s2)CN(C(=O)c2cc(-n4cc(COCCOCCOCCNc5cccc6c5C(=O)N(C5CCC(=O)NC5=O)C6=O)nn4)ccc2F)CC3)C1 (stereo partly specified)
Activity [13]: Active

Compound: N#CN1CC[C@@H](C(=O)Nc2nc3c(s2)CN(C(=O)c2cc(-n4cc(COCCOCCNc5cccc6c5C(=O)N(C5CCC(=O)NC5=O)C6=O)nn4)ccc2F)CC3)C1 (stereo partly specified)
Activity [12]: Active
Activity [15]: Active
Activity [16]: Dose-Dependent Effect
Activity [17]: Dose-Dependent Effect
Activity [18]: Active
Activity [19]: inactive
Activity [20]: Dose-Dependent Effect
Activity [21]: Active
Activity [22]: Active
Activity [23]: inactive
Activity [24]: inactive

Compound: N#CN1CC[C@@H](C(=O)Nc2nc3c(s2)CN(C(=O)c2cccc(S(=O)(=O)N4CCN(C(=O)Cn5cc(COCCOCCOCCNc6cccc7c6C(=O)N(C6CCC(=O)NC6=O)C7=O)nn5)CC4)c2)CC3)C1 (stereo partly specified)
Activity [12]: inactive

Compound: CC[N+]1=C(/C=C/C=C/C=C2/N(CCCCCC(=O)NCCCc3cn(CC(=O)N4CCN(S(=O)(=O)c5cccc(C(=O)N6CCc7nc(NC(=O)[C@@H]8CCN(C#N)C8)sc7C6)c5)CC4)nn3)c3ccc(S(=O)(=O)[O-])cc3C2(C)C)C(C)(C)c2cc(S(=O)(=O)O)ccc21
Activity [3]: Active
Activity [4]: Active
Activity [5]: Active
Activity [27]: 100%
Activity [7]: Dose-Dependent Effect
Drug uptake [8]: Active
Activity [9]: Active

The next lines start with results.

inhibition [1]: inactive
Activity [2]: Active
Compound: CC(=O)N1CCN(S(=O)(=O)c2cccc(C(=O)N3CCc4nc(NC(=O)[C@@H]5CCN(C#N)C5)sc4C3)c2)CC1

inhibition [1]: Active
Compound: Cc1cc(C(=O)N2CCc3nc(NC(=O)[C@@H]4CCN(C#N)C4)sc3C2)ccc1Br

inhibition [1]: inactive
Compound: N#CN1CC[C@@H](C(=O)Nc2nc3c(s2)CN(C(=O)c2cccc(S(=O)(=O)N4CCOCC4)c2)CC3)C1
Activity [14]: Non-Toxic

inhibition [25]: inactive
Compound: N#CN1CC[C@@H](C(=O)Nc2nc3c(s2)CN(C(=O)CN=[N+]=[N-])CC3)C1

inhibition [1]: inactive
Compound: N#CN1CC[C@@H](C(=O)Nc2nc3c(s2)CN(C(=O)c2cc(-n4ccnn4)ccc2F)CC3)C1
Activity [15]: Active
Activity [14]: Non-Toxic
Activity [26]: inactive
Activity [22]: Active

inhibition [1]: Active
Compound: N#CN1CC[C@@H](C(=O)Nc2nc3c(s2)CN(C(=O)c2cnc(-c4cccs4)s2)CC3)C1

inhibition [1]: Active
Compound: N#CN1CC[C@@H](C(=O)Nc2nc3c(s2)CN(C(=O)c2cccc(-c4ncon4)c2)CC3)C1

inhibition [1]: Active
Compound: Cc1csc(-c2cccc(C(=O)N3CCc4nc(NC(=O)[C@@H]5CCN(C#N)C5)sc4C3)c2)n1

Source: ChEMBL document CHEMBL5506034, “Development of Inhibitors, Probes, and PROTAC Provides a Complete Toolbox to Study PARK7 in the Living Cell” (J Med Chem, 2024)
